Legend:
[1] = melting temperature; fluorescence melt of hairpins on a sequencing array, two-state fit, raised by 9.35 °C to match UV melts; conditions: sodium 0.088 M
Method in brief: (§1)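 Folding enthalpy and melting temperature come from bootstrapped two-state fits to Cy3 fluorescence of library hairpins carrying annealed Cy3 and quencher oligos on a sequenced MiSeq flow cell. Imaging was done in 50 mM Na-HEPES pH 8.0, 25 mM NaCl, stepping by 2.5 °C up to 60 °C, and signals were normalised to pre-quench Cy3 and to control constructs. Results of four replicates were combined by inverse variance, and fitted temperatures were raised by 9.35 °C to match UV melts.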

[2] = folding enthalpy; higher = less favourable; fluorescence melt of hairpins on a sequencing array, two-state fit; conditions: sodium 0.088 M
Method in brief: as §1

Sequence	Tm [1] [°C]	folding enthalpy [2] [kcal/mol]
GGTGTGGAAACACACC ((((((....))))))	66.6	-30.2
GACATCGGAAACGATATC ((.((((....)))).))	31.6	-21.9
GGAGTGGGAAACCATTCC (((.(((....))).)))	46	-31
GATCCCGAAAGGGACATC ((((((....)))..)))	30.9	-9.22
GCCATTACGAAAGTAGGC (((..(((....))))))	42.2	-25.6
GATCGTCTATACGATC ((((((....))))))	54.8	-38.9
CGGAATCGGAAACGACCG (((..(((....))))))	35.3	-16.6
GTGACGGGAAACCGCCAC (((.(((....))).)))	52.2	-42.1
GCTTTCTCGAAAGAGAGC (((..(((....))))))	33	-17.8
GACAACGAAAGTTCGGTC ((((((....)))..)))	30.7	-17.7
GCCCGGCGAAAGCAGAGC ((.(.((....)).).))	47.4	-14.4
GCTAACGGAAACGTCAGC (((.(((....))).)))	42.1	-26.6
CGTATGAAAATACG (((((....)))))	47.4	-24.1
GCTTGCGAAAGCATAGC ((((((....))).)))	55.3	-18.9
GAACAGGGAAACCTGCTC ((.((((....)))).))	37.1	-18.8
GTTCCCGAAAGGGGAAAC ((((((....)))..)))	37.2	-11.8
GTACTCGGAAACGAGTGC (.(((((....))))).)	54.5	-41
GTGGTGGGAAACCATCAC (((.(((....))).)))	51.2	-43.1
GCGTCGGTACGC ((((....))))	52.8	-19.3
GGTGGCGAAAGCCATACC ((((((....)))..)))	45.6	-12
GATCGATACTTCGATC ((((((....))))))	53	-57.9
GATCATTATATGATC ((((((...))))))	48.8	-40.2
GAGGACGAAAGTCTCCTC ((((((....)))..)))	36.3	-14.9

Sequence	Tm [1] [°C]	folding enthalpy [2] [kcal/mol]
GGATTACGAAAGTACTCC (((.(((....))).)))	41.1	-27.9
AATGGGAAACCATT (((((....)))))	37.7	-14.1
GCTGTGCGAAAGCCTAGC (((..((....))..)))	44.3	-18.2
GACATAGAAATATGTC ((((((....))))))	45.5	-30
GATCGTCTTCACGATC ((((((....))))))	53.4	-45.7
GCAATCGAAAGATTATGC ((((((....)))..)))	32.8	-17.5
GTGCCTACGAAAGTACAC (((..(((....))))))	37.8	-4.56
GCTTAGCGAAAGCGTAGC (((..((....))..)))	61.3	-28.9
GATCGTCCTCACGATC ((((((....))))))	53.5	-42.9
GATCGTCTTAACGATC ((((((....))))))	58.5	-41.3
GTTAGCCGAAAGGCCAAC (((.(((....))).)))	40.3	-16
GTAACGCGAAAGCGCTAC (((.(((....))).)))	51.9	-19.6
GTGGGGGAAACCCCAC ((((((....))))))	68	-31.9
GGTAGCCGAAAGGCACC (((.(((....))))))	57.5	-18.7
GGGGTAGGAAACTGCTCC ((.(.((....)).).))	35.9	-29.9
GCTATCGAAAGATCGAGC ((((((....)))..)))	29.7	-10.1
GCTCAGCGAAAGCGGCGC ((.(.((....)).).))	58.4	-19.5
GTCGTCGAAAGACTGGAC ((((((....)))..)))	39.2	-20.7
GGGTCAGGAAACTGATCC ((.((((....)))).))	51.9	-38.9
GGCCTAGGAAACTAGGTC (.(((((....))))).)	51.6	-33.7
GATCGTCGCCACGATC ((((((....))))))	53.8	-42.1
GTACGAGCGAAAGCTTAC (((..(((....))))))	22.6	-8.2
GCTACCGGAAACGGTAAC (.(((((....))))).)	37.2	-12.9
